# Screening results as filed in PubChem BioAssay.
# Shown are actives, neighbours in structure and some others; about 2.2% of the full set was active somewhere.
# NR2E3 ag-1 = agonists of human NR2E3 nuclear receptor | Q9Y5X4 | inhibition of corepressor binding, % at 3.98 µM | CHO-S Gal4-NCOR/VP16-NR2E3 two-hybrid, luciferase | actives 0.35% (n = 360,000);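 active = inhibition above the mean of all tested compounds plus 3 SD, cut at about 70% in these data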;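 note: 0% = DMSO with NR2E3 transfected cells and 100% = cells lacking NR2E3 construct; higher means lower luciferase signal from less NR2E3 corepressor binding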
# miR-122 sensor = inhibitors of miR-122 in Huh7 cells; actives 0.3% (n = 340,000); activation (reporter increase), % at 12.5 µM; AID 602342; Huh7 miR-122 Renilla luciferase sensor, 48 h; neutral wells = 0, positive control = 100;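 active = mean replicate activation score at least 90 and every replicate individually at or above 90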;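 note: higher luciferase means less miR-122 activity so hits act as miR-122 inhibitors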
# Jurkat NFkB inh = lowers PMA/ionomycin-induced NF-kB signal in Jurkat cells; PMA/ionomycin-induced NF-kB luciferase reporter, luminescence; inhibition, % at 4 µM; actives 0.53% (n = 330,000); in the data active = inhibition above about 50%
# NR2E3 ag-2 = agonists of human nuclear receptor NR2E3; Q9Y5X4; inhibition of corepressor binding, % at 4.78 µM; actives 0.12% (n = 320,000); GST-NR2E3/biotin-RetCOR TR-FRET, 1536-well; AID 2300;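 active = percent inhibition above the cutoff of mean plus 3 SD of all tested compounds, set per screening campaign, cut at about 20% in these data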;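 note: 0% = DMSO wells and 100% = biotin wells as full block of FRET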
#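 System: GST-NR2E3 and biotin-RetCOR proteins; probe or stimulus: 7 nM biotin-RetCOR; doses: compound at 4.8 µM, single dose; schedule: Compound–protein incubation for 5 h at 4 °C; detection: time-resolved FRET; read-out: percent inhibition; controls: biotin wells as high control, 0.6% DMSO wells as low control; format: 1536-well plates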
# FGF22 binding = shifts melting point of recombinant human FGF22; Q9HCT0; recombinant FGF22 thermal shift, SYPRO orange fluorescence; percent of sucrose octasulfate shift, DMSO zero; activity (Tm shift, normalised), % at 9.99 µM; actives 1.5% (n = 340,000); AID 651658;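 active = mean Tm shift, scaled 0 neutral to 100 positive control, at about 1.3% or above, every replicate too, limit read from the data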
# Target sequence (Q9HCT0 whole entry, looked up): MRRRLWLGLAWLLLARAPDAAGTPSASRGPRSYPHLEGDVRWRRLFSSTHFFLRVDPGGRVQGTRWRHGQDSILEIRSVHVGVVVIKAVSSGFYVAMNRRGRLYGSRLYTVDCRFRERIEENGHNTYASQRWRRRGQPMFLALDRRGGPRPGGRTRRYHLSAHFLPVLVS
# 697 NFkB inh = inhibitors of the PMA/ionomycin-induced NF-kB reporter in 697 B cells | 697 B-cell NF-kB luciferase reporter, 16 h | inhibition, % at 4 µM | AID 435022 | actives 0.33% (n = 330,000); in the data active = inhibition above about 35%
# Jurkat NFkB conf = lowers PMA/ionomycin-induced NF-kB signal in Jurkat cells; actives 27% (n = 2,700); AID 435020; Jurkat NF-kB luciferase, 16 h; shares compounds with Jurkat NFkB inh; inhibition, % at 4 µM;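 active = inhibition reaching about 45% at 4 µM in either replicate, limit read from the data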;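 note: plate controls were PMA/ionomycin stimulated DMSO wells for no effect and unstimulated DMSO wells for full effect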
# Starred values were filed as active, the others as inactive; . = not tested or not shown; [ ] = another dose, or the depositor's remark.
SMILES,NR2E3 ag-1,miR-122 sensor,Jurkat NFkB inh,NR2E3 ag-2,FGF22 binding,697 NFkB inh,Jurkat NFkB conf
CCCC(=O)Nc1nc(-c2ccc(Cl)s2)cs1,-7,.,-19,0,0,-27,.
Cc1c(Cl)cnc(NC(=O)COC(=O)c2cccs2)c1Cl,-11,-6,-4,2,0,-3,.
Cc1ccc(Nc2nc(-c3ccc(F)cc3)cs2)nc1,-139,8,-175,.,0,-187,-81
C[C@@H]1CN([C@H](C)CO)C(=O)c2c(c3ccccc3n2C)-c2ccccc2CO[C@H]1CN(C)C(=O)Nc1cccc(Cl)c1Cl,.,.,.,.,0,.,.
Oc1cccc2ccc(/C=C/c3cccs3)nc12,-148,.,-189,1,.,-177,-146
CCN(CC)c1ccc2nc3ccccc3[n+](CC)c2c1,-21,.,56*,-124,.,18,56*
NC(N)=N/N=C/c1ccc(OS(=O)(=O)c2ccccc2)cc1,12,.,50*,0,0,-17,5
COC(=O)Cc1ccc2sc(-c3ccccc3)nc2c1,-36,-5,-156,2,.,-93,-99
Cc1c(C(=O)OCC(C)C)[nH]c2c1C(=O)CC(c1ccco1)C2 (stereo not given),40,53,65*,-2,0,-29,6
CCOC(=O)c1[nH]c(C)c(C(=O)Nc2cc(Cl)ccc2C)c1C,5,39,69*,2,0,23,56*
COc1cccc(N2CCN(c3ncnc4c3[nH]c3ccccc34)CC2C)c1 (stereo not given),.,.,54*,-3,.,16,79*
CN1c2ccc(Br)cc2[C@@H]2[C@@H](CCN2C(=O)Nc2ccc(F)cc2)[C@H]1CO,.,-1[16.7 µM],.,.,0,.,.
O=C(c1cn(Cc2ccccc2)nc1-c1ccccc1)N1CCN(c2ccccn2)CC1,-55,.,53*,0,0,-37,39
O=C(NCC1CCCCC1)[C@H]1N[C@H]2c3ccc(C4=CCCC4)c(=O)n3C[C@H]2[C@@H]1CO,.,3[16.7 µM],.,.,0,.,.
C=CCOC(=O)c1[nH]c2c(c1C)C(=O)CC(c1ccco1)C2 (stereo not given),.,.,74*,3,.,-15,50*
CCCNC(=O)C[C@H]1CC[C@@H]2[C@H](COC[C@@H](O)CN2C(=O)Nc2ccccc2OC)O1,.,8[16.7 µM],.,.,0,.,.
O=C(NC1C=CS(=O)(=O)C1)c1sc2ccccc2c1Cl (stereo not given),-14,.,56*,1,.,-4,18
COc1ccc(CCN2C(=O)C3C4C=CC(C3C2=O)C2C(=O)N(CCc3ccc(OC)c(OC)c3)C(=O)C42)cc1OC (stereo not given),-4,-5,59*,0,0,21,56*
Cc1ccc(N(C)S(=O)(=O)c2ccc(-c3cnc(C4CC4)o3)cc2)cc1,17,31,52*,7,0,-4,52*
CN1[C@@H]2c3cccc(=O)n3C[C@H]1[C@H](CO)[C@H]2C(=O)NCC1CCCCC1,.,-6[16.7 µM],.,.,0,.,.
COc1ccc(OCc2cc(/C=N\NC(=O)c3ccccc3)ccc2OC)cc1,-86,5,54*,0,0,-25,18
C[C@@H]1CN([C@@H](C)CO)C(=O)c2cc(-c3ccc(C#N)cc3)cnc2O[C@@H]1CN(C)C(=O)CN(C)C,.,-9[16.7 µM],.,.,0,.,.
Cc1ccc2nc(-c3ccc4c(c3)OCCO4)cn2c1,-27,16,83*,-1,0,-21,51*
CCS(=O)(=O)c1ccc(Sc2nncn2C)c([N+](=O)[O-])c1,-14,-4,0,-1,0,-5,.
COc1ccccc1N1CCN(C(=O)C2c3ccccc3Oc3ccccc32)CC1,-65,24,55*,2,.,-29,45
